Ends that are not written are not given here.
Legend:
zebrafish embryos = assay: Zebrafish dilated heart phenotype after San MO and cRNA coinjection; type: in vivo, Danio rerio (zebrafish); conditions: 1 ng MO injected alone at one-cell stage, scored at 48 hpf
KRIT1 FERM domain = KRIT1 FERM domain (Homo sapiens, UniProt O00522); type: binding; conditions: GFP-KRIT1 F123 from HEK293 cell lysates, immunoblot
HUVEC = assay: Immunofluorescence localization of HA-KRIT1 at EC-cell junctions; type: cell-based, human; conditions: HA-tagged KRIT1 transfected HUVECs, 24 h, colocalization with VE-cadherin
Outline: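 HUVECs in supplemented EC medium, nucleofected with HA-KRIT1 WT or L717,721A, plated on fibronectin-coated coverslips at ~90% confluence, grown 24 h; fixed 3.7% PFA 30 min, 0.2% Triton X-100 5 min, 10% goat serum block 1 h; mouse anti-HA plus rabbit anti-VE-cadherin 3 h RT, Alexa 488/568 secondaries 1 h; spinning-disk confocal, 40× oil, z-slices; ≥3 independent experiments.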

HUVECs = assay: Myosin light chain phosphorylation; type: cell-based, human; conditions: siRNA-resistant KRIT1 coexpressed with anti-KRIT1 siRNA in HUVECs, immunoblot
Outline: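 HUVECs were kept in supplemented EC medium and nucleofected with anti-KRIT1 siRNA, alone or together with cDNA for WT or L717,721A KRIT1. Phospho-myosin light chain was then assessed by immunoblotting.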

KRIT1 FERM domain, sequence (O00522 420-734 limits assumed): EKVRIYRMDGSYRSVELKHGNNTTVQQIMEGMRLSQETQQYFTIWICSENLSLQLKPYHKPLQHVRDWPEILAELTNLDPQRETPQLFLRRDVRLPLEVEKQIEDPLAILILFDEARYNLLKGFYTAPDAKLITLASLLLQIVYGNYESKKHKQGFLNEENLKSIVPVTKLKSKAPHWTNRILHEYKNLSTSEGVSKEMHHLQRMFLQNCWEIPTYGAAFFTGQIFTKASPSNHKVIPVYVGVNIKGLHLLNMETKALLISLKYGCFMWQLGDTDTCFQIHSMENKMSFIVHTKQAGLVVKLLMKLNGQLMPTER

5′-TTGAAGTCTCACTTTTGTCTCCATG-3′ (morpholino, further chemistry not given here) [San MO]
heart dilation, zebrafish embryos (zebrafish embryos): 95%

HEG1 C26 NAFA (SRHSCIFPGQYAPSAISDESRRRDYF; not fully specified)
KRIT1 binding (KRIT1 FERM domain): no effect on KRIT1 binding

KRIT1: HA-tagged full-length wild-type human KRIT1 expressed in HUVECs
localization at EC-cell junctions (HUVEC): localized at EC–cell junctions | effect on increased myosin light chain phosphorylation caused by KRIT1 silencing (HUVECs): reversed this effect

Source: publication PMC3461514 (The Journal of Cell Biology, 2012)
